Cardiac RTF inh: cardiac RTF calcium sensitivity inhibitors, primary screen, biochemical, IANBD-TnC fluorescence, EC70 calcium; Troponin I, cardiac muscle (Homo sapiens) + Troponin T, cardiac muscle (Homo sapiens) + …; IANBD-labeled cardiac RTF, Ca2+ fluorescence; inhibition, % at 7.15 µM; 340,000 tested, 0.12% active; AID 493244, 2011;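 active = inhibition above the mean inhibition of all tested compounds plus 3 SD, cut at about 17% in these data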;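 also: assay run at fixed EC70 calcium of 1.6 mM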
CRFBP-R2 block: antagonists of CRF-BP/CRF-R2 complex, primary screen, cell-based, HEK293, calcium dye fluorescence, uHTS; inhibition, % at 11.8 µM; 350,000 tested, 0.59% active; CRF-induced calcium fluorescence; AID 588475, 2011;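 active = inhibition of the ligand-induced calcium signal above about 50% at the single tested concentration, limit read from the data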
CRFBP-R2 agonist: agonists of CRF-BP/CRF-R2 complex, primary screen, cell-based, HEK293, calcium dye fluorescence, uHTS | CRF-binding protein / CRF receptor 2 complex (human) | 350,000 tested, 0.46% active | calcium dye fluorescence (FLIPR); percent of saturating CRF peptide response | activation, % at 13.2 µM;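 active = activation of at least 50%, plus an integration ratio under a set limit after plate pattern correction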;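 also: plate controls were neutral control wells without compound for no effect and CRF at EC100 for full effect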
RTF Ca sens act: cardiac RTF calcium sensitivity activators, primary screen, biochemical, IANBD-TnC fluorescence, EC20 calcium; Troponin I, cardiac muscle (Homo sapiens) + Troponin T, cardiac muscle (Homo sapiens) + …; IANBD-labeled TnC RTF fluorescence at EC20 calcium; 0% EC20 calcium, 100% full calcium; activation, % at 7.2 µM; 340,000 tested, 0.24% active;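 active = activation above the mean over all tested compounds plus 3 SD, cut at about 30% in these data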;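 also: rise in fluorescence read as greater calcium sensitivity of cardiac thin filaments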
DDE Tn6 FP inh: inhibitors of Tn6 peptide binding to fibrin DD(E), primary screen, biochemical, fluorescence polarization, human fibrin, Tn6 probe; Fibrinogen beta chain (Homo sapiens), P02675; Fibrin DD(E) TRITC-Tn6 fluorescence polarization displacement; inhibition, % at 8.3 µM; 370,000 tested, 0.21% active; AID 720509, 2013;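 active = inhibition above a per-campaign cutoff: mean of compounds within control limits plus 3 SD, cut at about 15% in these data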;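 also: 0% = median of all compound wells on the plate and 100% = blocking peptide control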
Target sequence (P02675 whole entry, looked up): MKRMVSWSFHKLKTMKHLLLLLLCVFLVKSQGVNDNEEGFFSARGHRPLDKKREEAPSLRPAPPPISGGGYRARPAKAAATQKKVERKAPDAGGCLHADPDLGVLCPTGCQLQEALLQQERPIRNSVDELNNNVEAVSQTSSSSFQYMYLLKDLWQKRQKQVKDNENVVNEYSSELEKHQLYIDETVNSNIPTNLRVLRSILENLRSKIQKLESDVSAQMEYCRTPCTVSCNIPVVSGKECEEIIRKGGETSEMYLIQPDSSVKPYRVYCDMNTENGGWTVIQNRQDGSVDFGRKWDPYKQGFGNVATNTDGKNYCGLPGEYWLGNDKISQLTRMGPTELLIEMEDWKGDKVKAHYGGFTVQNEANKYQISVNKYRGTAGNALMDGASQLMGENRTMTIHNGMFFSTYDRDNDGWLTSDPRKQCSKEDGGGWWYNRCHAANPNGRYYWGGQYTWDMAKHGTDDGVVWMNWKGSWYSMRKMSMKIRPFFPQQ
DDE Tn7 FP inh: inhibitors of Tn7 peptide binding to fibrin DD(E), primary screen, biochemical, fluorescence polarization, human fibrin, Tn7 probe. Fibrinogen beta chain (Homo sapiens), P02675. FP displacement of FITC-Tn7 peptide from fibrin DD(E); 0% = median of compound wells per plate. inhibition, % at 8.3 µM. 370,000 tested, 0.13% active;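 active = inhibition above the mean of compounds falling within the control limits plus 3 SD of them, cut at about 14% in these data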;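 also: 0% = plate median of compound wells and 100% = 10 µM Aha-Tn7 peptide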
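Assay system: human fibrin DD(E) protein / Input: 2 µM fibrin DD(E) / Benchmarks: high control of 10 µM Aha-Tn7 peptide / Measured by: fluorescence polarization of the labelled Tn7 tracer / Medium: Tris buffer with calcium and detergent, pH 7.8 / Timing: 10 min compound pre-incubation, 3 h probe incubation at room temperature / Repeats: one replicate per compound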
Active calls of the source: *; x = no result given. Rows were chosen to be rich in hits. Some 1.4% of all compounds tested hit in one or more screens of this group.

SMILES	Cardiac RTF inh	CRFBP-R2 block	CRFBP-R2 agonist	RTF Ca sens act	DDE Tn6 FP inh	DDE Tn7 FP inh
c1cnc(-c2noc(CN3CCN(C4CCCC4)CC3)n2)cn1	-5	6	-1	5	2	-2
COc1ccc(CN2CCN(C(=O)c3ccc(-c4ccccc4)cc3)CC2)c(OC)c1OC	-11	-2	2	1	1	1
Clc1ccc(NN(Cc2ccncc2)c2ccc(Cl)cc2)cc1	x	17	51*	x	3	0
O=C([C@@H]1C[C@H]1c1ccccc1)N1CC[C@H]2[C@H](CCCN2Cc2ccccc2)C1	x	x	x	x	-1	6
O=C(CSc1ncn[nH]1)Nc1cc(S(=O)(=O)N2CCCC2)ccc1Cl	-2	50*	1	1	3	3
COc1ccc2c(c1)-c1nc(/N=C/c3ccc(O)cc3)sc1CC2	-13	91*	2	-6	4	-2
CCOc1ccccc1Nc1ccnc2cc(Cl)ccc12	-5	59*	-16	-4	1	-1
Cc1cccc(C(=O)NNC(=S)NC(=O)c2ccccc2)c1	0	-25	149*	0	8	-4
O=C(CCCCn1c(=O)c2ccccc2n(Cc2ccc(F)cc2Cl)c1=O)NCc1ccco1	6	75*	-3	-5	1	-3
Cc1ncccc1C(=O)N1CCCC(c2cc(C(=O)Nc3ccc(C(C)(C)C)cc3)no2)C1 (stereo not given)	x	x	x	x	4	-1
C[C@H]1CN([C@@H](C)CO)C(=O)CCCn2nncc2CO[C@H]1CN(C)S(=O)(=O)c1ccc(Oc2ccccc2)cc1	x	-6	-1	x	-1	3
CCOC(=O)C1(C(=O)OCC)Cc2c([nH]c3ccccc23)[C@]2(N1)C(=O)N(C)c1ccc(Br)cc12	x	x	x	x	-2	-5
CCNC(=S)NNC(=O)c1ccc(OC)cc1	-9	-9	1	8	8	-5
CC[n+]1c(/C=C/c2ccc(N(C)C)cc2)ccc2ccccc21	0	-1	-2	-6	-5	0
CC1(C(=O)NC2CCCCCC2)CCN1C(=O)C1(c2ccccc2)CC1 (stereo not given)	x	x	x	x	-5	-2
O=Cc1ccc2ccc3cccnc3c2n1	-8	2	-4	-2	4	-1
C[n+]1ccccc1/C=C1\Sc2ccccc2N1CCO	-11	9	7	4	-2	1
C=CCN1C(=O)[C@H](CC(=O)NCc2ccc(OC)c(OC)c2)[C@@]2(C(=O)OCC)CCCC=C12	x	x	x	x	3	6
CCCCN(C)c1c(C)nc2ccc(C(=O)NCc3ccc(OC)cc3)cn12	x	x	x	x	0	-2
CC(=O)c1cc(NC(=O)c2cccc(C(F)(F)F)c2)c(=O)oc1/C=C/N(C)C	-12	-120	76*	9	-3	-9
COc1ccc(CN2CC(=O)N(c3ccc(Cl)cc3)C2=S)cc1OC	-5	16	-4	2	3	-4
O=C1N=C(N2CCN(c3cccc4ccccc34)CC2)S/C1=C/c1cccs1	3	17	2	-3	-2	-4
C=CCNC(=O)/C(C#N)=C\c1cc(Cl)c(O)c(OCC)c1	-11	-2	7	4	1	1
COc1ccc2nc3ccccc3[n+]([O-])c2c1	-33	7	58*	23	2	8
C=CC[C@@H](CC(=O)N(CCO)Cc1ccccc1)C(=O)N[C@@H](COC(=O)[C@@H](CC=C)Cc1ccc(F)cc1)Cc1ccccc1	-8	-1	4	22	0	-11
SMILES	Cardiac RTF inh	CRFBP-R2 block	CRFBP-R2 agonist	RTF Ca sens act	DDE Tn6 FP inh	DDE Tn7 FP inh
CCOC(=O)Cc1csc(NC(=S)NC(=O)c2ccc(Cl)cc2)n1	-15	34	10	7	-3	2
COc1ccc(CC(=O)N[C@@H]2c3ccccc3CC[C@H]2OCc2ccccc2)cc1	1	8	-6	-6	-5	0
Cc1ccc(S(=O)(=O)/N=C2/NC(=O)/C(=C/c3ccccc3)S2)cc1	3	115*	-2	-2	6	2
NC(=O)C1CCN(C(=O)/C=C/c2ccccc2[N+](=O)[O-])CC1	-2	4	0	2	-1	-3
O=C(N/N=C/c1sc(=O)[nH]c1-[n+]1ccccc1)c1ccccc1[O-]	-5	17	7	-2	-3	-3
COc1ccc(N=Cc2c(O)c3ccccc3n2C(C)=O)cc1	-16	-67	99*	16	-5	2
COc1ccc(OC)c(CN2CCN(S(=O)(=O)c3ccc(NC(C)=O)cc3)CC2)c1	-5	53*	-7	-3	11	0
CN1CCN(c2ncnc3c2ncn3[C@H]2CN(Cc3ccc4c(c3)OCO4)C[C@@H](CO)O2)CC1	x	x	x	x	-2	1
Cc1[nH]c2ccccc2c1SCc1nnc(SCc2ccc(Cl)cc2)n1C	-6	4	-1	-4	-12	-1
CC(c1ccccc1)N1C(=O)c2ccc(C(=O)Nc3ccc(Br)cc3C(=O)O)cc2C1=O (stereo not given)	-4	59*	0	-6	4	7
C[C@H]1CN([C@@H](C)CO)C(=O)CCCn2nncc2CO[C@@H]1CN(C)C(=O)Cc1ccccc1	x	-11	2	x	5	1
CN(C)c1ccc(C=C2SC(=S)N(Cc3ccco3)C2=O)cc1	x	-129	169*	x	-1	-9
COC(=O)c1cc(N2CCN(C)CC2)nc2ccccc12	-62	-1	18	50*	2	11
C=CCCC(=O)N[C@H]1CC[C@@]23CCCN2C(=O)CCC[C@H]3[C@H]1CCC	x	x	x	x	9	-2
CCOCCCNc1nc2c(C)cccn2c(=O)c1/C=C1\SC(=S)N(CC(C)C)C1=O	5	-358	170*	3	0	-3
NC(=O)N/N=C/c1c(O)ccc2oc3c(c12)CCCC3	-4	-5	0	0	-3	2
CNc1nc(N(C)C)nc(N(C)C)n1	6	-134	72*	0	5	-1
COc1ccc(N=C2S/C(=C\c3ccc(N4CCOCC4)o3)C(=O)N2CCc2c[nH]c3ccccc23)cc1	-28	x	x	32*	x	x
CN(C)c1ccc(/C=C2\CCC/C(=C\c3ccccc3)C2=O)cc1	-87	-69	31	84*	5	-8
